# Data as given in ChEMBL document CHEMBL4266062, “Discovery of JND3229 as a New EGFRC797S Mutant Inhibitor with In Vivo Monodrug Efficacy” (ACS Med Chem Lett, 2018).
# Active and inactive are the calls of the source. The calls are words filed in the database; no cut-off is given here.
# Assays:
# BaF3 [1] = assay: Antitumor activity against mouse BAF3 cells harboring EGFR 19D/T790M/C797S mutant implanted in Balb/c mouse assessed as tumor growth inhibition at 60 mg/kg, po administered once daily via gavage for 10 days co-treated with cetuximab once every other day relative to control; format: functional; details: 240 h, read-out: TGI
# Method in brief: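 Same BaF3-EGFR19D/T790M/C797S xenograft in BALB/c mice (n = 6). Positive-control regimen: 60 mg/kg in 10% NMP/90% PEG300 by oral gavage once daily, plus cetuximab 1 mg/kg in 0.9% NaCl/water ip every other day. Relative tumor volume measured every 2–3 days. TGI taken on the final treatment day versus control; Student's t test.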
# BaF3 [2] = assay: Antiproliferative activity against mouse BAF3 cells harboring EGFR 19D/T790M/C797S mutant after 72 hrs by resazurin dye based assay; format: functional, cell-based; details: BaF3, 72 h
# NCI-H1975 = assay: Antiproliferative activity against human NCI-H1975 cells harboring EGFR L858R/T790M mutant after 72 hrs by resazurin dye based assay; format: functional, cell-based; details: NCI-H1975, 72 h
# A-431 = assay: Antiproliferative activity against human A431 cells harboring wild type EGFR after 72 hrs by resazurin dye based assay; format: functional, cell-based; details: A-431, 72 h
# BaF3 [3] = assay: Antiproliferative activity against mouse BAF3 cells harboring EGFR L858R/T790M/C797S mutant after 72 hrs by resazurin dye based assay; format: functional, cell-based; details: BaF3, 72 h
# [4] = test system: Epidermal growth factor receptor (Homo sapiens), P00533 [UNDEFINED MUTATION]; assay: Inhibition of EGFR 19D/T790M/C797S mutant (unknown origin) expressed in mouse BAF3 cells assessed as reduction in EGF-induced receptor phosphorylation preincubated for 2 hrs followed by EGF stimulation for 15 mins by Western blot analysis; format: cell-based
# Method in brief: (§1)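 BaF3 cells stably transfected with the mutant EGFR were treated for 2 h across a range of compound concentrations, then stimulated with EGF for 15 min. Cell lysates were collected, and EGFR phosphorylation was read out by Western blot.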
# Mus musculus [5] = assay: Toxicity in Balb/c mouse implanted with mouse BAF3-EGFR 19D/T790M/C797S mutant cells assessed as change in body weight at 10 mg/kg, ip administered twice daily for 10 days measured every 2 to 3 days during compound dosing; format: organism-based; details: in vivo
# Method in brief: (§2)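 BALB/c mice with established BaF3-EGFR19D/T790M/C797S xenografts (n = 6); 10 mg/kg in 0.5% HPMC ip twice daily for 10 days versus vehicle. Relative tumor volume and body weight recorded every 2–3 days. TGI taken on the final treatment day versus control; Student's t test.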
# [6] = test system: Epidermal growth factor receptor (Homo sapiens), P00533 [L858R,T790M,C797S]; assay: Inhibition of EGFR T790M/L858R/C797S mutant (unknown origin) expressed in mouse BAF3 cells assessed as reduction in EGF-induced receptor phosphorylation preincubated for 2 hrs followed by EGF stimulation for 15 mins by Western blot analysis; format: cell-based; method in brief: as §1
# BaF3 [7] = assay: Antitumor activity against mouse BAF3 cells harboring EGFR 19D/T790M/C797S mutant implanted in Balb/c mouse assessed as tumor growth inhibition at 10 mg/kg, ip administered twice daily for 10 days relative to control; format: functional; details: 240 h, read-out: TGI; method in brief: as §2
# Mus musculus [8] = assay: In vivo inhibition of EGFR phosphorylation in tumor of Balb/c mouse implanted with mouse BAF3-EGFR 19D/T790M/C797S mutant cells at 10 mg/kg, ip administered twice daily for 10 days by H and E staining based IHC analysis; format: functional, organism-based
# Method in brief: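 Xenograft tumor sections taken from the 10 mg/kg ip twice-daily treated mice and controls. Sections stained with H&E and anti-p-EGFR antibody. p-EGFR labeling quantified as relative integrated optical density; Student's t test versus control.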
# [9] = molecular target: Epidermal growth factor receptor (Homo sapiens, UniProt P00533, C797S/L858R/T790M); assay: Inhibition of recombinant human C-terminal His-tagged/N-terminal GST-tagged EGFR (668 to 1210 residues) T790M/L858R/C797S mutant using poly (Glu,Tyr) 4:1 as substrate after 1 hr by ELISA
# [10] = molecular target: Epidermal growth factor receptor (Homo sapiens, UniProt P00533, L858R/T790M); assay: Inhibition of recombinant human EGFR T790M/L858R double mutant using poly (Glu,Tyr) 4:1 as substrate after 1 hr by ELISA
# Epidermal growth factor receptor (Homo sapiens, UniProt P00533, L858R/T790M), sequence (P00533 25-1210 T790M/L858R limits assumed): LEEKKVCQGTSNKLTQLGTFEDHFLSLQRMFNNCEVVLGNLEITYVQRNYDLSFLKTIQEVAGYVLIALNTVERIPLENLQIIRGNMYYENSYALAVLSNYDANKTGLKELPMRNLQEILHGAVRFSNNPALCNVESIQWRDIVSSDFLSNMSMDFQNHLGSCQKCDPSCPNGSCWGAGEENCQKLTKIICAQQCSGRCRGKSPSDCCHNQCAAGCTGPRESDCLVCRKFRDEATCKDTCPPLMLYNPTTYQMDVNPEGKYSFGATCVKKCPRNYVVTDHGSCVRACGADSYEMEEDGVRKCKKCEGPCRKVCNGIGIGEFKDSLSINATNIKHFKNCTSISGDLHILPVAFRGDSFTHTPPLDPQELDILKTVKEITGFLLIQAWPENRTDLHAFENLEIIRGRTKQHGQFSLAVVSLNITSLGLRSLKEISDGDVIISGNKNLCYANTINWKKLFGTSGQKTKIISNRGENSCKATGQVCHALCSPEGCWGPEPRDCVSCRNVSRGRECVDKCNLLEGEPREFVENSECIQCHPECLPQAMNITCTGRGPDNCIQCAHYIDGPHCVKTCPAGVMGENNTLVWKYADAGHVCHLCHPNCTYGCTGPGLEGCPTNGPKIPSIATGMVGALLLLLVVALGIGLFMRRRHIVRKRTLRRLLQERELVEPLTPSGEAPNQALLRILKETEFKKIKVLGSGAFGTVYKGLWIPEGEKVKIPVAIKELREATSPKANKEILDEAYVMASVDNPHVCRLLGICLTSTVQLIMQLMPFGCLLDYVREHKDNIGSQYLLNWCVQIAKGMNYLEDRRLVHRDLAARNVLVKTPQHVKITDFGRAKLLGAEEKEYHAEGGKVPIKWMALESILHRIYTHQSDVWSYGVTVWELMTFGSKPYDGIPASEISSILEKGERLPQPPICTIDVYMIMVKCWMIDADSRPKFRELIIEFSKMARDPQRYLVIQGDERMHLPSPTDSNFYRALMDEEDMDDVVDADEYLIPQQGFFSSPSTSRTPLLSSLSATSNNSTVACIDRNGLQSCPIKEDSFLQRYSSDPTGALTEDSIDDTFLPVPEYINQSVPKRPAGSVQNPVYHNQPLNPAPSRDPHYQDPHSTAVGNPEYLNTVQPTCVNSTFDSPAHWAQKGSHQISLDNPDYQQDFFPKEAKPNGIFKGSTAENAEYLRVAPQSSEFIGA
# Epidermal growth factor receptor (Homo sapiens), P00533 [L858R,T790M,C797S], sequence (P00533 whole entry T790M/C797S/L858R): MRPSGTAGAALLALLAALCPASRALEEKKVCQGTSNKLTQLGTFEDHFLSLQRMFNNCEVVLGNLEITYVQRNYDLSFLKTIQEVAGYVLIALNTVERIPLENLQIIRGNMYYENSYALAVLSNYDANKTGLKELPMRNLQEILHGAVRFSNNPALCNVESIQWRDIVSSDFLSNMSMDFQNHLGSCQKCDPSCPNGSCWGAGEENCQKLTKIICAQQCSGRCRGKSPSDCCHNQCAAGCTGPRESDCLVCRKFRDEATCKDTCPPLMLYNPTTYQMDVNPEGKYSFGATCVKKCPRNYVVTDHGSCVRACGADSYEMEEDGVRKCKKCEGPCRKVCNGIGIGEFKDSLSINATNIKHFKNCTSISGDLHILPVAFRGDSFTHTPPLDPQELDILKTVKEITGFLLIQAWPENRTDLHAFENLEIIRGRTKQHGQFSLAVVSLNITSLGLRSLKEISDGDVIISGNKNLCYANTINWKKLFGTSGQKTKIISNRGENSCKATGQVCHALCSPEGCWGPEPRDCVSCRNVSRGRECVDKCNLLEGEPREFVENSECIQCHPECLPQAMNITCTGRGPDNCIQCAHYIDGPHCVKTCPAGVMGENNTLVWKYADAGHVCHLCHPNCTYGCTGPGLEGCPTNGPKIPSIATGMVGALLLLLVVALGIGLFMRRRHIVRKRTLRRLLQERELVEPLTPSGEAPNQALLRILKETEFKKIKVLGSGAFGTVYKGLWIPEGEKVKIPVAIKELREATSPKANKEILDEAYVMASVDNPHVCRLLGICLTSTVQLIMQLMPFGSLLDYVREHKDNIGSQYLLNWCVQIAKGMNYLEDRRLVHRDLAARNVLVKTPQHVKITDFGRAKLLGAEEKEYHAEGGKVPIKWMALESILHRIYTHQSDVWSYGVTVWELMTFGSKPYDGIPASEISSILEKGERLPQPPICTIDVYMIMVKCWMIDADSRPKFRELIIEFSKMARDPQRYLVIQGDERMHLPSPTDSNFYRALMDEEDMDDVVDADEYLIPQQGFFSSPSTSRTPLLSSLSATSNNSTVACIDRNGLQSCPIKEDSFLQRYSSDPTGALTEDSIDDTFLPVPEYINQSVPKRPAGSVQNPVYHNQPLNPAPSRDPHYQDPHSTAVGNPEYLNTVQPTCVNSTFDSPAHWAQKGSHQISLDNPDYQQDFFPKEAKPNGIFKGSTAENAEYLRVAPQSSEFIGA
# Epidermal growth factor receptor (Homo sapiens), P00533 [UNDEFINED MUTATION], sequence (P00533 whole entry, looked up, stated change not applied): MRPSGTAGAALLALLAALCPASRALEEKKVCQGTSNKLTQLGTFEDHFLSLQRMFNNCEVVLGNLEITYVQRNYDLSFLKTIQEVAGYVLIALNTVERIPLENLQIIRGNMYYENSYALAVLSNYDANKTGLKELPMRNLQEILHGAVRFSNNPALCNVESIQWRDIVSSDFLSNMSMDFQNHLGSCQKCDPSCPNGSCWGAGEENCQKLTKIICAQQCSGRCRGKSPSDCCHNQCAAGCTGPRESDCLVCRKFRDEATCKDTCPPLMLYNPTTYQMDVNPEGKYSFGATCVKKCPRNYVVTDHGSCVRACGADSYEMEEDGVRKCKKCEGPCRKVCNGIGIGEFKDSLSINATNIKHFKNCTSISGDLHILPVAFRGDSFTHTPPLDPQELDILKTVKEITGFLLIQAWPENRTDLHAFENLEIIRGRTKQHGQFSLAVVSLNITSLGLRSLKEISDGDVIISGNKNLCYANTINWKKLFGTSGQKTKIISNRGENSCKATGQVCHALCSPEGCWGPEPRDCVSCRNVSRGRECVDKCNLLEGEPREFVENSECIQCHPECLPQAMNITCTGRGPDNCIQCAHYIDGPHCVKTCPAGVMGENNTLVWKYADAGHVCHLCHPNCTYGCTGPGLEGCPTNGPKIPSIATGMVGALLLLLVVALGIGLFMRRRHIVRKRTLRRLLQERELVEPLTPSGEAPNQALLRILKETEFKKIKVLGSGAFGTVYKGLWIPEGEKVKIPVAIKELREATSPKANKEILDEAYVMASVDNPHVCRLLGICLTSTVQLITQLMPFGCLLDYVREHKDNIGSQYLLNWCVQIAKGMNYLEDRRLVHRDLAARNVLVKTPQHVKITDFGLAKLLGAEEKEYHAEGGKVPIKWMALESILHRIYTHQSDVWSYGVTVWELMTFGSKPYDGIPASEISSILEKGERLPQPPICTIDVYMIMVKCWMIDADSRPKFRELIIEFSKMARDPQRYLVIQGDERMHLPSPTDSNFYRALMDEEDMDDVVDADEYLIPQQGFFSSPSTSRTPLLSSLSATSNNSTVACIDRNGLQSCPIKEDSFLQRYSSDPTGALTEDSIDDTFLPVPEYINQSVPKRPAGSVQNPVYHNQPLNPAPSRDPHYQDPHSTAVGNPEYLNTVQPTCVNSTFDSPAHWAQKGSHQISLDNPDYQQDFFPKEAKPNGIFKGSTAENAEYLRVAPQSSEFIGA
# Epidermal growth factor receptor (Homo sapiens, UniProt P00533, C797S/L858R/T790M), sequence (P00533 25-1210 T790M/C797S/L858R limits assumed): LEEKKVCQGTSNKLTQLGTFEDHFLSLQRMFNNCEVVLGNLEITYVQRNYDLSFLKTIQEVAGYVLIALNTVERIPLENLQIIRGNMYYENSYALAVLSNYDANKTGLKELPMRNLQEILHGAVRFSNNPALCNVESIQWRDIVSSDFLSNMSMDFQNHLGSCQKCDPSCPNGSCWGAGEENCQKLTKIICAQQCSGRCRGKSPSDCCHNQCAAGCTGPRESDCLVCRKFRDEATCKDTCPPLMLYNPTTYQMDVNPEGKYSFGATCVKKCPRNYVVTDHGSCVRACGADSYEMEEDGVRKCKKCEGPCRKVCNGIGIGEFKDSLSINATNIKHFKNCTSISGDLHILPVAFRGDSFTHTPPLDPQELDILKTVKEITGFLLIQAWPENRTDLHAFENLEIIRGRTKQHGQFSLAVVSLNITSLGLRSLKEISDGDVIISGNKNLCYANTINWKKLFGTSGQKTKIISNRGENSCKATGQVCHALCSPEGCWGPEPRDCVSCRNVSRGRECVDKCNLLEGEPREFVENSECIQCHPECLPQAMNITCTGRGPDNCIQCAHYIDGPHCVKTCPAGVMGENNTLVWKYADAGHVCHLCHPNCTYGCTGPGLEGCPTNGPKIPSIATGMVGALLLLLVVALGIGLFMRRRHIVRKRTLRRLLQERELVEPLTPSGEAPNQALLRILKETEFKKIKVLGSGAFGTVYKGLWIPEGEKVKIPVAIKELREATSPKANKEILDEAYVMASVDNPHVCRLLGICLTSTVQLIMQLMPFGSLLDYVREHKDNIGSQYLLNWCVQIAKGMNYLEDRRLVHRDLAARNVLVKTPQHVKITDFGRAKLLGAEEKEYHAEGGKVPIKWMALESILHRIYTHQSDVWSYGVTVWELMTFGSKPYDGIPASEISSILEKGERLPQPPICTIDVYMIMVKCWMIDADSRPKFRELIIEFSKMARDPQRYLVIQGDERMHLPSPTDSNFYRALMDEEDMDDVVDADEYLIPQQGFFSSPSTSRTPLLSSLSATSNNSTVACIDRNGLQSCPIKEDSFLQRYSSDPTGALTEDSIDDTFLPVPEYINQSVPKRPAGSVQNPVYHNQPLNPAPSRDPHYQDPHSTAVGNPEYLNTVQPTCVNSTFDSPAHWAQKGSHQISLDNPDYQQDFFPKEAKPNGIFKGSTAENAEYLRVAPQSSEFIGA
SMILES,IC50 (BaF3 [2]) [nM],IC50 (NCI-H1975) [nM],IC50 (A-431) [nM],IC50 (BaF3 [3]) [nM],further results
O=C(Nc1nccs1)C(c1cc(F)ccc1O)N1Cc2ccccc2C1=O (centres undefined),–,–,–,–,inhibition in vivo at 60 mg/kg (BaF3 [1]): 22.3%
C=CC(=O)Nc1cc(Nc2nccc(-c3cn(C)c4ccccc34)n2)c(OC)cc1N(C)CCN(C)C [OSIMERTINIB],4610,[…],[…],5150,–
CCC(=O)N[C@H]1CC[C@H](N2C(=O)N(c3ccccc3Cl)Cc3cnc(Nc4ccc(N5CCN(C)CC5)c(C)c4)nc32)CC1,320,310,270,510,inhibition [4]: Dose-dependent effect; Activity (Mus musculus [5]): Non-Toxic; inhibition [6]: Dose-dependent effect; inhibition in vivo at 10 mg/kg (BaF3 [7]): 42.2%; inhibition (Mus musculus [8]): Active
COc1cc(N2CCC(N3CCN(C)CC3)CC2)ccc1Nc1ncc(Cl)c(Nc2ccccc2P(C)(C)=O)n1 [BRIGATINIB],260,1090,–,420,–
N#Cc1ccc(O)c(-c2nc(NCc3cnccn3)c3ccccc3n2)c1,–,–,–,–,IC50 [9]: 85.2 nM; IC50 [10]: 367 nM
